Data reported in ChEMBL document CHEMBL5390213 (ACS Med Chem Lett, 2023).
Active and inactive are the calls of the source. The calls are words filed in the database; no cut-off is given here.

What was measured:
[1] = Growth inhibition of MYCN-amplified human Kelly cells assessed as reduction in cell viability measured after 3 days by Celltiter-glo assay; assay type: functional; conditions: 72 h, time 3 day
Summary of the method: (§1)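 MYCN-amplified Kelly and CHP-134 neuroblastoma cells were exposed to a nine-point serial dilution for 3 days. Viability was read by CellTiter-Glo and normalized to DMSO-treated cells, and GI50 was calculated. Values are reported with standard error of the mean. The highest dose tested was 5.00 or 2.50 μM.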

[2] = test system: CHP-134; test: Growth inhibition of MYCN-amplified human CHP-134 cells assessed as reduction in cell viability measured after 3 days by Celltiter-glo assay; assay type: functional; conditions: CHP-134, 72 h, time 3 day; summary of the method: as §1
[3] = Microsomal stability in human liver microsomes assessed as half life; assay type: ADME, Microsome
[4] = test system: Kelly; test: Induction of cell cycle arrest in human Kelly cells assessed as increase in cyclin B1 expression at 500 nM measured after 24 hrs by Western blot analysis; assay type: functional, cell-based
Summary of the method: (§2)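 Protein lysates were immunoblotted for the mitotic markers cyclin B1 and histone H3 phosphorylated at Ser10, with GAPDH as the loading control.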

[5] = test system: CHP-134; test: Induction of cell cycle arrest in human CHP-134 cells assessed as increase in phospho-histone H3 expression at 500 nM measured after 24 hrs by Western blot analysis; assay type: functional, cell-based; summary of the method: as §2
[6] = test system: Kelly; test: Effect on cell cycle distribution in human Kelly cells at 500 nM measured after 24 hrs by PI/RNAse staining based flow cytometric analysis; assay type: functional
Summary of the method: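 Kelly cells were treated with 500 nM compound or DMSO for 24 h. Cell cycle phase distribution was then profiled and quantified, with n = 3 biological replicates and standard error shown.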

[7] = test system: Kelly; test: Induction of cell cycle arrest in human Kelly cells assessed as increase in phospho-histone H3 expression at 500 nM measured after 24 hrs by Western blot analysis; assay type: functional, cell-based; summary of the method: as §2
[8] = target: T1, Tubulin (Homo sapiens) (UniProt P68371+Q9H4B7+P0DPH7+P68366+Q13509+Q71U36+P04350+Q3ZCM7+P07437+P68363+Q9BQE3+Q6PEY2+Q13885+Q9BVA1+Q9BUF5); test: Disruption of microtubule network in human Kelly cells at 500 nM incubated for 24 hrs by DAPI staining based immunofluorescence analysis; assay type: cell-based
Summary of the method: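 Cells were then immunostained for α-tubulin (Alexa-488), with nuclei counterstained by DAPI. The microtubule network was examined in representative images.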

[9] = test system: CHP-134; test: Induction of cell cycle arrest in human CHP-134 cells assessed as increase in cyclin B1 expression level at 500 nM measured after 24 hrs by Western blot analysis; assay type: functional, cell-based; summary of the method: as §2
[10] = target: T1, Tubulin (Homo sapiens); test: Inhibition of tubulin polymerization (unknown origin) assessed as destabilization of microtubule formation at 5 uM incubated for 45 mins by plate reader analysis; assay type: protein-complex assay
[11] = test system: SK-N-BE(2)-C; test: Antiproliferative activity against MYCN-amplified human SK-N-BE(2)-C cells assessed as reduction in cell viability measured after 3 days by Cell titer-glo assay; assay type: functional, cell-based; conditions: time 3.0 day
[12] = test system: Kelly; test: Induction of cell cycle arrest in human Kelly cells assessed as increase in cyclin B1 expression at 100 nM measured after 24 hrs by Western blot analysis; assay type: functional, cell-based
Summary of the method: (§3)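 Lysates immunoblotted for mitotic markers cyclin B1 and histone H3 phosphorylated at Ser10. GAPDH used as loading control. Levels compared against DMSO vehicle.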

[13] = test system: Kelly; test: Induction of cell cycle arrest in human Kelly cells assessed as accumulation of cells in G2/M phase at 100 nM measured after 24 hrs by PI/RNAse staining based flow cytometric analysis; assay type: functional
Summary of the method: (§4)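 Cell cycle phase distribution, including G2/M fraction, quantified. n = 3 biological replicates, standard error. Unpaired two-tailed t test.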

[14] = test system: CHP-134; test: Induction of cell cycle arrest in human CHP-134 cells at 100 nM measured after 24 hrs by PI/RNAse staining based flow cytometric analysis; assay type: functional; summary of the method: as §4
[15] = target: T1, Tubulin (Homo sapiens); test: Disruption of microtubule network in human Kelly cells at 100 nM incubated for 24 hrs by DAPI staining based immunofluorescence analysis; assay type: cell-based
Summary of the method: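 Immunostained for α-tubulin (Alexa-488) with DAPI nuclear counterstain. Microtubule network integrity and tubulin compaction around nuclei assessed from representative images.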

[16] = test system: CHP-134; test: Induction of cell cycle arrest in human CHP-134 cells assessed as increase in phospho-histone H3 expression at 100 nM measured after 24 hrs by Western blot analysis; assay type: functional, cell-based; summary of the method: as §3
[17] = test system: Kelly; test: Induction of cell cycle arrest in human Kelly cells assessed as increase in phospho-histone H3 expression at 100 nM measured after 24 hrs by Western blot analysis; assay type: functional, cell-based; summary of the method: as §3
[18] = test system: CHP-134; test: Induction of cell cycle arrest in human CHP-134 cells assessed as increase in cyclin B1 expression level at 100 nM measured after 24 hrs by Western blot analysis; assay type: functional, cell-based; summary of the method: as §3

Row | Structure (SMILES) | GI50 [1] | GI50 [2] | also measured
1 | COc1cc(-c2cccn3cc(-c4ccc(C(F)(F)F)cc4)nc23)cc(OC)c1OC | > 5000 nM | 2090 nM | –
2 | Cc1ccc(-c2cn3ccnc(-c4cc(F)cc(F)c4)c3n2)cc1 | 438 nM | 474 nM | –
3 | COc1c(F)cc(-c2nccn3cc(-c4ccc(C)cc4)nc23)cc1F | 402 nM | 175 nM | half-life [3]: 36.1 min; Activity [4]: inactive; Activity [5]: inactive; Activity [6]: inactive; Activity [7]: inactive; Activity [8]: inactive; Activity [9]: inactive; inhibition [10]: Active; Activity [11]: Active
4 | COc1cc(-c2cc(C)cn3cc(-c4ccc(C)cc4)nc23)cc(OC)c1OC | 717 nM | 381 nM | –
5 | COc1cc(-c2cccn3cc(-c4ccc(Cl)cc4)nc23)cc(OC)c1OC | 3420 nM | 1620 nM | –
6 | COc1cc(-c2cccn3cc(-c4ccc(C)cc4)nc23)cc(OC)c1OC | 217 nM | 152 nM | inhibition [10]: Active
7 | COc1ccc(-c2cn3cccc(-c4cc(OC)c(OC)c(OC)c4)c3n2)cc1 | 1370 nM | 511 nM | –
8 | COc1cc(-c2cccc3nc(-c4ccc(C)cc4)cn23)cc(OC)c1OC | 4920 nM | 3320 nM | –
9 | COc1c(Cl)cc(-c2nccn3cc(-c4ccc(C)cc4)nc23)cc1Cl | 165 nM | 79 nM | inhibition [10]: Active; Activity [11]: Active
10 | Cc1ccc(-c2cn3ccnc(-c4cc(Cl)c(F)c(Cl)c4)c3n2)cc1 | > 2500 nM | > 2500 nM | –
11 | COc1cc(-c2nccn3cc(-c4ccc(C)cc4)nc23)cc(OC)c1OC | 12 nM | 7 nM | half-life [3]: 26 min; Activity [12]: Active; Activity [13]: Active; Activity [14]: Active; Activity [15]: Active; Activity [16]: Active; Activity [17]: Active; inhibition [10]: Active; Activity [18]: Active; Activity [11]: Active
12 | COc1cc2c(c(OC)c1OC)-c1ccc(OC)c(=O)cc1[C@@H](NC(C)=O)CC2 [COLCHICINE] | 9 nM | 8 nM | half-life [3]: > 60 min; Activity [12]: Active; Activity [16]: Active; Activity [17]: Active; Activity [18]: Active
13 | COc1cc(-c2cccn3cc(-c4ccc(F)cc4)nc23)cc(OC)c1OC | 3000 nM | 1610 nM | –
14 | COc1c(Br)cc(-c2nccn3cc(-c4ccc(C)cc4)nc23)cc1Br | 504 nM | 469 nM | –
